Legend:
[1] = Cytotoxicity against human MT2 cells by MTT assay; type: cell-based
[2] = tested on: Human immunodeficiency virus 1; experiment: Antiviral activity against HIV1 expressing VSV glycoprotein plasmid infected in human 293T cells treated 15 mins before viral infection measured after 48 hrs by luciferase reporter gene assay; type: functional, organism-based; details: Human immunodeficiency virus 1, HEK-293T
Outline: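 293T cells plated 6×10⁴/well one hour before infection. Compound preincubated 15 min, then VSVG-pseudotyped env-deficient HIV-1 (pNL4-3.luc.R-E-, from Ca₃(PO₄)₂ co-transfection of 293T) added. Solvent-only control. After 48 h, cells lysed and luciferase activity read by luminometer. EC50 is the mean of at least two independent determinations.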

[3] = Selectivity index, ratio of CC50 for human MT2 cells to EC50 for HIV1; type: toxicity, cell-based; details: read-out: Ratio CC50/EC50
[4] = Cytotoxicity against human HepG2.2.15 cells after 3 days by MTT assay; type: cell-based, HepG2 2.2.15
Outline: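 HepG2.2.15 cells, kept in RPMI 1640 with 10% FBS and G418 at 37°C under 5% CO2, were seeded at 1×10⁵ cells/well and cultured 24 h. They were then exposed to four compound concentrations (5 wells each) for 3 days, with drug-free cells as control. MTT (5 mg/mL) was added for 4 h at 37°C, formazan dissolved in DMSO, and A490 read. Survival was expressed as % of control, and CC50 was taken by Reed-Muench from at least two independent determinations.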

[5] = Selectivity index, ratio of CC50 for human HepG2.2.15 cells to EC50 for HBV infected in human HepG2.2.15 assessed as reduction of viral e-antigen production
[6] = tested on: Hepatitis B virus; experiment: Antiviral activity against HBV infected in human HepG2.2.15 assessed as reduction of viral e-antigen production […] by ELISA; type: functional, organism-based; details: HepG2 2.2.15
[7] = tested on: Hepatitis B virus; experiment: Antiviral activity against HBV infected in human HepG2.2.15 assessed as reduction of viral s-antigen production […] by ELISA; type: functional, organism-based; details: HepG2 2.2.15
[8] = Selectivity index, ratio of CC50 for human HepG2.2.15 cells to EC50 for HBV infected in human HepG2.2.15 assessed as reduction of viral s-antigen production

Row | Compound | CC50 [1] [nM] | EC50 [2] [nM] | selectivity ratio [3] | CC50 at 72 h [4] [nM] | Ratio CC50/EC50 [5] | EC50 [6] [nM] | EC50 [7] [nM] | Ratio CC50/EC50 [8]
1 | Nc1ccn([C@@H]2O[C@@](CO)(n3cc(C4(O)CCCC4)nn3)[C@@H](O)[C@@H]2F)c(=O)n1 | ≥ 25000 | 1300 | – | – | – | – | – | –
2 | CCc1ccc(-c2cn([C@]3(CO)O[C@@H](n4ccc(N)nc4=O)[C@@H](F)[C@@H]3O)nn2)cc1 | ≥ 25000 | 600 | – | – | – | – | – | –
3 | Nc1ccn([C@@H]2O[C@@](CO)(n3cc(CC4CCCCC4)nn3)[C@@H](O)[C@@H]2F)c(=O)n1 | ≥ 25000 | 4800 | – | – | – | – | – | –
4 | Nc1ccn([C@@H]2O[C@@](CO)(n3ccnn3)[C@@H](O)[C@@H]2F)c(=O)n1 | ≥ 25000 | 90 | > 278 | – | – | – | – | –
5 | Nc1ccn([C@@H]2O[C@@](CO)(n3cc(-c4ccccc4)nn3)[C@@H](O)[C@@H]2F)c(=O)n1 | ≥ 25000 | 83 | > 278 | 566000 | 2264 | 250 | 100 | –
6 | CC(C)(C)c1cn([C@]2(CO)O[C@@H](n3ccc(N)nc3=O)[C@@H](F)[C@@H]2O)nn1 | ≥ 25000 | 80 | > 278 | – | – | – | – | –
7 | [N-]=[N+]=N[C@]1(CO)O[C@@H](n2ccc(N)nc2=O)[C@@H](F)[C@@H]1O [RO-0622] | > 10000 | 0.3 | – | – | – | – | – | –
8 | Nc1ccn([C@@H]2O[C@@](CO)(n3cc(C4CC4)nn3)[C@@H](O)[C@@H]2F)c(=O)n1 | ≥ 25000 | 600 | – | 834000 | – | 1000 | 120 | –
9 | Cc1ccc(-c2cn([C@]3(CO)O[C@@H](n4ccc(N)nc4=O)[C@@H](F)[C@@H]3O)nn2)cc1 | ≥ 25000 | 3700 | – | 498000 | – | > 1000 | 10 | 49800
10 | CCCCc1cn([C@]2(CO)O[C@@H](n3ccc(N)nc3=O)[C@@H](F)[C@@H]2O)nn1 | ≥ 25000 | 300 | – | – | – | – | – | –
11 | Cc1cn([C@H]2C[C@H](N=[N+]=[N-])[C@@H](CO)O2)c(=O)[nH]c1=O [ZIDOVUDINE] | ≥ 25000 | 84 | – | – | – | – | – | –

Source: ChEMBL document CHEMBL2380309, “Design, synthesis, and biological evaluation of new 2'-deoxy-2'-fluoro-4'-triazole cytidine nucleosides as potent antiviral agents” (Eur J Med Chem, 2013)
